# In the library only some 2.1% were active in any assay of this set; here they are far more common.
# Efflux pump inh – blocks antifungal efflux pumps in multiplex yeast assay; S. cerevisiae Candida pump triplex, Nile Red efflux; inhibition, % at 10 µM; 330,000 compounds, 0.44% hits;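 active = plate passing quality check with inhibition over a set limit, or well fluorescence over plate mean plus 4 SD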;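 also: Nile Red retained in pooled yeast measured as flow cytometry median fluorescence; higher means more Nile Red kept so more efflux inhibition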
# cardiac RTF act – cardiac RTF calcium sensitization | activation, % at 7.2 µM | 340,000 compounds, 0.24% hits | IANBD-labeled TnC RTF fluorescence at EC20 calcium; 0% EC20 calcium, 100% full calcium;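 active = activation above the mean over all tested compounds plus 3 SD, cut at about 30% in these data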;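 also: rise in fluorescence read as greater calcium sensitivity of cardiac thin filaments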
# UCH37 DUB inh – inhibitors of human deubiquitinating enzyme UCH37. Q9Y5K5. purified proteasome/UCH37, Ub-AMC cleavage fluorescence. inhibition, % (no concentration beside the values). 330,000 compounds, 0.33% hits;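 active = mean inhibition over replicate wells above about 20%, limit read from the data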
# Target sequence (Q9Y5K5 whole entry, looked up): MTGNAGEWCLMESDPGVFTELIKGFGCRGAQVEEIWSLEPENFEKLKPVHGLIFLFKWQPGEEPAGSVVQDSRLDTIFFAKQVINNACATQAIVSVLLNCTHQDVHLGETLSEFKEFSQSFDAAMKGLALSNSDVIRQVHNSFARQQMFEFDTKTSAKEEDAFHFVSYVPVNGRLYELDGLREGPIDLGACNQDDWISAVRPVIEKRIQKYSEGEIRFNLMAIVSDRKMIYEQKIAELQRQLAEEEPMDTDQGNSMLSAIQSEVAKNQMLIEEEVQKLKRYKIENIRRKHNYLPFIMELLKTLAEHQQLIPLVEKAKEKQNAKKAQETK
#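 Signal – fluorescence, ex 355 nm, em 460 nm · System – Proteasome-bound UCH37 · Input – 0.15 nM proteasome as dispensed · Timing – 30 min preincubation with enzyme, 25 min cleavage at room temperature · Read-out basis – percent inhibition of cleavage signal versus uninhibited and no-proteasome wells · Medium – Tris-HCl pH 7.4 with ATP-MgCl2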
# RTF Ca sens inh – cardiac RTF calcium desensitization | P19429+P45379 | IANBD-labeled cardiac RTF, Ca2+ fluorescence | inhibition, % at 7.15 µM | 340,000 compounds, 0.12% hits;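 active = inhibition above the mean inhibition of all tested compounds plus 3 SD, cut at about 17% in these data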;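 also: assay run at fixed EC70 calcium of 1.6 mM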
# ARNT-TACC3 inh – disruptors of human ARNT/TACC3 interaction | Q9Y6A5 | AlphaScreen His-ARNT PAS-B/GST-TACC3 binding, luminescence; TACC3 fragment carries E629A point mutation | inhibition, % at 9.99 µM | 390,000 compounds, 0.66% hits;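 active = mean inhibition of replicates at least 50% and at least half of replicates each reaching 50%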
# Mot1-301 SUMO – blocks SUMOylation pathway, rescuing yeast Mot1-301 growth; S. cerevisiae Mot1-301 growth rescue, ATP luminescence, 38.5C; percent above DMSO median, 100 means doubled; growth rescue, % at 18.8 µM; 320,000 compounds, 1% hits; AID 2716;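 active = every valid replicate shows activation above 250% relative to neutral control wells; inactive = the rest, any valid replicate at or below 250%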
# A number is an active result; 0 = inactive; - = no result given; + = active, no number.
SMILES,Efflux pump inh,cardiac RTF act,UCH37 DUB inh,RTF Ca sens inh,ARNT-TACC3 inh,Mot1-301 SUMO
C=CCn1cc(C=C2C(=O)NC(=O)NC2=O)c2ccccc21,0,0,-,0,0,0
CCC12CN3CCN(CC(C3)C1=NNC(N)=O)C2,-,-,0,-,-,-
Oc1ccc(C=NNP(=S)(c2ccccc2)c2ccccc2)c(O)c1O,-,-,0,-,-,-
O=C1NC(=S)N(c2ccc(F)cc2)C(=O)/C1=C\c1ccoc1,-,0,0,26.9,0,-
Cc1cccc(N2C(=O)NC(=O)/C(=C/c3ccc([N+](=O)[O-])o3)C2=O)c1,0,-,20.8,-,-,0
COC(=O)C1=C(C(=O)OC)SC2(S1)C(C(=O)OC)=C(C(=O)OC)Sc1c2ssc1=O,-,0,-,0,67.6,-
CN(C)c1ccc(C(=O)NN=CC23CC[C@@H](O)CC2(O)CC[C@@H]2[C@@H]3CCC3(C)C(C4=CC(=O)OC4)CCC23O)cc1 (stereo not given in full),-,-,0,-,-,-
CC(C)c1ccc(N=Cc2c(O)n(C3CC3)c(=S)[nH]c2=O)cc1,0,0,0,0,0,0
CC1(C)C[C@H]2C=C(C=O)[C@]3(C=O)C[C@]3(C)[C@H]2C1,0,0,-,0,0,358.4
CCN1C[C@]2(C)CC[C@H](OC)C34C2[C@H](OC(C)=O)[C@@]2(OCO[C@@]25C[C@H](OC)[C@H]2C[C@]3(O)C5[C@H]2OC)[C@@H]14,-,-,0,-,-,-
O=C1NC(=O)C(=Cc2cn(CCOc3ccc4c(c3)OCO4)c3ccccc23)C(=O)N1,0,159.0,0,0,0,0
Cc1cccc(N2C(=O)NC(=O)/C(=C\C=C\c3ccco3)C2=O)c1,0,0,0,0,0,0
CCOc1ccc(N2C(=O)NC(=O)/C(=C\c3ccc(N4CCCCC4)o3)C2=O)cc1,0,112.5,0,0,0,-
O=C1NC(=O)C(=Cc2ccc(OCCOc3ccc([N+](=O)[O-])cc3)cc2)C(=O)N1,0,0,0,0,+,0
O=C1NC(=S)N(c2ccc(F)cc2)C(=O)/C1=C/c1ccco1,0,-,-,-,-,0
Cn1c(O)c(C=NC2CCCCC2)c(=O)[nH]c1=S,0,0,21.6,0,0,0
O=c1[nH]c(O)c(C=NC2CCCCC2)c(=O)[nH]1,0,0,0,0,0,0
COc1ccc(OC)c(-n2c(O)c(C=Nc3c(C)n(C)n(-c4ccccc4)c3=O)c(=O)[nH]c2=S)c1,0,-,-,-,-,0
COc1nc(NC(C)C)nc(NC(C)C)n1,0,0,30.5,0,0,0
CCc1nc2ccccc2c(=O)n1-c1ccccc1[N+](=O)[O-],0,0,0,0,0,0
O=C1NC(=O)N(c2ccc3c(c2)OCO3)C(=O)/C1=C/c1ccc(N2CCCC2)o1,0,58.0,0,0,0,0
Cn1c(O)c(/C=N/NC(=O)c2ccncc2)c(=O)n(C)c1=S,0,-,0,-,59.2,0
COC(=O)C1C(O)C(C)C(O)C(C)C=CC=C(C)C(=O)Nc2c(C)c(OC(C)=O)c3c(c2O)C(=O)C(C)=C2OCOC(=C23)C(C)=CC(C)(O)C(O)C(C)C1O (stereo not given),-,-,0,-,-,-
CNC(=S)NN=C1C2CN3CCN(C2)CC1(c1ccccc1)C3,-,-,0,-,-,-
NC(=N[N+](=O)[O-])N1CCN(C(=O)Oc2ccc([N+](=O)[O-])cc2)CC1,-,-,0,-,-,-
SMILES,Efflux pump inh,cardiac RTF act,UCH37 DUB inh,RTF Ca sens inh,ARNT-TACC3 inh,Mot1-301 SUMO
C=CCn1c(O)c(C(C)=NCCCn2ccnc2)c(=O)[nH]c1=O,0,0,0,0,83.5,0
COCCn1c(O)c(/C=N/NC(=O)CSC(=S)N2CCCC2)c(=O)[nH]c1=S,0,0,0,0,61.0,0
CCN(CC)c1ccc(N=Cc2c(O)n(Cc3ccco3)c(=O)[nH]c2=O)cc1,0,78.6,0,0,0,0
CN(CCCCC(=O)C=NO)Cc1ccccc1 (tested in a mixture with another compound),-,-,0,-,-,-
O=C(CSC1c2ccccc2-c2ccccc21)NN=Cc1ccccc1,-,-,0,-,-,-
CCC12CN3CCN(CC(C3)C1=NO)C2,-,-,0,-,-,-
NC(=N[N+](=O)[O-])N1CCN(C(=O)c2ccccc2)CC1,-,-,0,-,-,-
COc1c(C)cc(C(=O)C2CCCN(Cc3cnc(C)s3)C2)cc1C (stereo not given),0,0,0,0,0,0
CCOC(=O)c1cc(CC)sc1N=CC1C(=O)NC(=S)NC1=O,-,-,0,-,-,-
O=c1[nH]c(=O)n(CCc2ccc(F)cc2)c(O)c1C=NCCCn1ccnc1,0,0,26.0,0,0,0
ON=Cc1c[nH]c2ccccc12,-,-,0,-,-,-
CCn1nc(-c2ccccc2)nc2c(=O)n(C)c(=O)nc1-2,0,0,98.7,0,0,0
Cc1onc(-c2c(Cl)cccc2Cl)c1C(N)=NOC(=O)N(C)C,-,-,0,-,-,-
CCCCC(=NO)c1c[nH]c2ccccc12,-,-,0,-,-,-
COc1ccc(-c2nc3ccccc3c(=O)n2-c2ccc(OC)cc2)cc1,0,0,0,0,0,0
Cc1ncc(CN2CCCC(C(=O)c3cccc(OC(C)C)c3)C2)s1 (stereo not given),0,0,0,0,0,294.6
O=Cc1c(C(=O)O)n(Cc2ccccc2F)c2ccccc12,0,0,0,0,0,0
Cn1c(=O)c2c(nc(N/N=C/c3c(O)n(C4CCCCC4)c(=S)[nH]c3=O)n2C)n(C)c1=O,0,0,0,0,52.4,0
CC12CC[C@H]3[C@@H](CCC4(O)C[C@H](O)CCC34C=NNC(=O)c3ccccc3O)C1(O)CCC2C1=CC(=O)OC1 (stereo not given in full),-,-,0,-,-,-
CCCCn1c(O)c(/C=N/NC(=O)c2ccncc2)c(=O)[nH]c1=S,0,0,0,0,60.3,0
COC(=O)C1=C(c2ccc(Cl)c(C(F)(F)F)c2)C[C@@H]2CC[C@H]1N2C(=O)NCCO,0,0,33.3,0,0,0
O=c1[nH]c(=O)n(CCC2=CCCCC2)c(O)c1C=NCCCn1ccnc1,0,0,0,0,0,0
CCCCc1nc2ccccc2c(=O)n1-c1ccccc1[N+](=O)[O-],0,0,23.7,0,0,0
CC1Oc2cc3c(-c4c(O)cc(O)c5c(O)c6c(cc45)OC(C)C(C)C6=O)c(O)cc(O)c3c(O)c2C(=O)C1C (stereo not given),0,0,39.8,0,79.7,0
O=C1NC(=O)N(c2ccc3c(c2)OCO3)C(=O)/C1=C/c1cccs1,0,0,-,0,0,0
Cc1ccccc1-n1c(O)c(/C=N/Nc2nc3c(c(=O)n(C)c(=O)n3C)n2C)c(=O)[nH]c1=S,0,0,0,0,50.7,0
Cc1ccc(C)c(Cn2c(C(=O)O)c(C=O)c3ccccc32)c1,0,85.9,0,0,0,0
COc1ccc(/C=C2\C(=O)NC(=S)N(C)C2=O)cc1C,0,0,0,0,54.5,0
CC1(C)OC(c2ccccc2)=C/C(=C/C=C2C(=O)NC(=O)NC2=O)O1,0,110.0,0,0,0,0

# Bioassay records from PubChem BioAssay.
